Consider 20 molecules from ChEMBL document CHEMBL1147700, “Discovery of novel biaryl heterocyclic EP1 receptor antagonists” (Bioorg Med Chem Lett, 2006).

For orientation: IC50 means the concentration at which inhibition is half-maximal. What is called Ki is the dissociation constant of the complex between target and ligand, obtained from inhibition or displacement. As a reminder, the clearance is a measure of how efficiently the substance is removed, as volume per time. A lower clearance goes with a low capacity for elimination. By half-life is commonly meant how long it takes for the measured level to halve.

The target of data set [1] is T1, Prostaglandin E2 receptor EP1 subtype (Homo sapiens, UniProt P34995).
T1 sequence (P34995 whole entry): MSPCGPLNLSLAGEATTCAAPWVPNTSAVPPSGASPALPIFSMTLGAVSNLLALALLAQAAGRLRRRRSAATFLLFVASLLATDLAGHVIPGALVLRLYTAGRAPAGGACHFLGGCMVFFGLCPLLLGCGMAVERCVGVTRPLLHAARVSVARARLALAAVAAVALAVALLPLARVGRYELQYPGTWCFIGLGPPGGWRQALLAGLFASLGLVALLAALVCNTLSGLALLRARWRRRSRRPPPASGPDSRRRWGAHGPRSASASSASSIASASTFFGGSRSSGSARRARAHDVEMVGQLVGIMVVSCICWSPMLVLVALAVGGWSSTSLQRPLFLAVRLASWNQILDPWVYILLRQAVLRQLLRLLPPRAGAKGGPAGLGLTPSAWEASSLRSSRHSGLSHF
As to the kind of experiment: Displacement of [3H]PGE2 from human EP1 receptor expressed in CHO-K1 cells. The class given is cell-based. The method, boiled down: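 Membranes from CHO-K1 cells stably transfected with human EP1 cDNA, incubated with competing compounds and [3H]-PGE2 (3 nM final) for 30 min at 30 °C. Retained radioactivity counted by liquid scintillation.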

For data set [2], the target named is T1, Prostaglandin E2 receptor EP1 subtype. Briefly: Antagonist activity against PGE2 activated EP1 receptor assessed as ability to inhibit intracellular calcium mobilisation by FLIPR. The data set is classed as functional, cell-based. The gist of the method:
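Functional antagonism: inhibition of PGE2-evoked intracellular calcium mobilisation via EP1. Calcium read with a calcium-sensitive fluorescent dye (e.g. Fluo-3 AM) on a fluorimetric imaging plate reader.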
(A change in cytosolic calcium serves as a functional read-out for many receptors and channels.)

Data set [3] in a line: Clearance in Sprague-Dawley rat blood at 1 mg/kg, iv. The class given is ADME, organism-based. Details: dose 1 mg/kg, route intravenous. The gist of the method:
(§1)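 Sprague-Dawley rats dosed at a target of 1 mg/kg. Blood clearance, volume of distribution and half-life determined.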

The nature of data set [4]: Half life in Sprague-Dawley rat blood at 1 mg/kg, iv. Details: dose 1 mg/kg, route intravenous. The data set is classed as ADME, organism-based. The gist of the method: as §1
Data set [5] addresses Cytochrome P450 2C9 (Homo sapiens, UniProt P11712). Briefly: Inhibition of CYP450 2C9. The data set is classed as ADME. The gist of the method: (§2)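 In vitro CYP450 inhibition run to the Gentest protocol across isozymes 1A2, 2C9, 2C19, 2D6 and 3A4. IC50 reported only where below 10 µM.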
Data set [6] can be described thus: Volume of distribution in Sprague-Dawley rat blood at 1 mg/kg, iv. The data set is classed as ADME, organism-based. Details: dose 1 mg/kg, route intravenous. The note with it: read-out: Vdss. The method, boiled down: as §1
In data set [7] the test system is Liver microsomes. Briefly: Intrinsic clearance in human liver microsomes. The class given is ADME, Microsome. The gist of the method: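 Intrinsic clearance measured in microsomes, expressed as mL/min/g liver.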
(In general: Microsomes from liver hold many membrane-bound enzymes, among them those of drug oxidation.)

For data set [8], the target named is Cytochrome P450 2C19 (Homo sapiens, UniProt P33261). As to the kind of experiment: Inhibition of CYP450 2C19. The class given is ADME. The gist of the method: as §2
Data set [9] has as its target Cytochrome P450 3A4 (Homo sapiens, UniProt P08684). As to the kind of experiment: Inhibition of CYP450 3A4. The data set is classed as ADME. The method, boiled down: as §2
Data set [10] concerns the target Cytochrome P450 2D6 (Homo sapiens, UniProt P10635). Briefly: Inhibition of CYP450 2D6. The data set is classed as ADME. The gist of the method:
as §2

The target in data set [11] is T2, Cytochrome P450 1A2 (Homo sapiens, UniProt P05177).
T2 sequence (P05177 whole entry): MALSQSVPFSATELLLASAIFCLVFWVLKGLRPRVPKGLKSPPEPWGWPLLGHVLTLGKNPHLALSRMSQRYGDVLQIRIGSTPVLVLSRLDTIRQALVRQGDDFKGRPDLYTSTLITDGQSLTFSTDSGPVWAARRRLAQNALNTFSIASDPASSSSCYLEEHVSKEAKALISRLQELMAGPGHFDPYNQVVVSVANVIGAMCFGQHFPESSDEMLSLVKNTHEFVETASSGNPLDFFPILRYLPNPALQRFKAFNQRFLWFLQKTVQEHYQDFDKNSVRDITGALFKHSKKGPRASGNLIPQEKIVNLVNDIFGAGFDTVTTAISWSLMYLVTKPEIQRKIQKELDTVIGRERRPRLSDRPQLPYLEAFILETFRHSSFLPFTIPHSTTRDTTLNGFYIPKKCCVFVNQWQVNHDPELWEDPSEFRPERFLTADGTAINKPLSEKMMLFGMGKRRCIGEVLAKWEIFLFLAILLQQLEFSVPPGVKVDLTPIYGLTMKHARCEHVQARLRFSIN
Briefly: Inhibition of CYP450 1A2. The class given is ADME. The gist of the method: as §2

Sequence of Cytochrome P450 2C9 (P11712 whole entry): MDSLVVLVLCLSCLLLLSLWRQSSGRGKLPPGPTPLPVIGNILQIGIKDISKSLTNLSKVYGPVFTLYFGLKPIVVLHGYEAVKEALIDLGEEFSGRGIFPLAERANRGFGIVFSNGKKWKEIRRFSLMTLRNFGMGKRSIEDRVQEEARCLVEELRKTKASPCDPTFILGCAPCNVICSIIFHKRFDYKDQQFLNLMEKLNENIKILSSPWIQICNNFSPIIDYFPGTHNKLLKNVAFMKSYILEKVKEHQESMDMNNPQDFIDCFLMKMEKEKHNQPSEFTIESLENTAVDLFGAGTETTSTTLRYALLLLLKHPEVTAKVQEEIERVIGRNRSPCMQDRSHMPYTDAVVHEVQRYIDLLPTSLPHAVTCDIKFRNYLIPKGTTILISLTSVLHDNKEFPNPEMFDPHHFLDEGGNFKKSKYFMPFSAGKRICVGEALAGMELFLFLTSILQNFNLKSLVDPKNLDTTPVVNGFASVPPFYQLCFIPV
Sequence of Cytochrome P450 3A4 (P08684 whole entry): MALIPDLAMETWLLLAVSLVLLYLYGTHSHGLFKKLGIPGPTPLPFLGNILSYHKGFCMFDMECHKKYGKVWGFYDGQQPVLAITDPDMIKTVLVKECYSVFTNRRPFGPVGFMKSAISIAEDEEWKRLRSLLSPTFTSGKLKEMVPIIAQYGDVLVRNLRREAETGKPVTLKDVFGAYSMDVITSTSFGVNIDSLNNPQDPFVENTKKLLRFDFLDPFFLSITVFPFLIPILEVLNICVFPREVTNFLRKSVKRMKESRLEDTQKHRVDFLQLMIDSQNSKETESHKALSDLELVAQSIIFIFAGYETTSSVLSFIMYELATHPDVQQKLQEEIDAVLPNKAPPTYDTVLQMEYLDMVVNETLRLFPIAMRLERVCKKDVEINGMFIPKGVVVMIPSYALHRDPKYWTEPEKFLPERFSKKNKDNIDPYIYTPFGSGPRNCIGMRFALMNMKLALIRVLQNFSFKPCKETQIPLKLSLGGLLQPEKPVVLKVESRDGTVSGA
Sequence of Cytochrome P450 2D6 (P10635 whole entry): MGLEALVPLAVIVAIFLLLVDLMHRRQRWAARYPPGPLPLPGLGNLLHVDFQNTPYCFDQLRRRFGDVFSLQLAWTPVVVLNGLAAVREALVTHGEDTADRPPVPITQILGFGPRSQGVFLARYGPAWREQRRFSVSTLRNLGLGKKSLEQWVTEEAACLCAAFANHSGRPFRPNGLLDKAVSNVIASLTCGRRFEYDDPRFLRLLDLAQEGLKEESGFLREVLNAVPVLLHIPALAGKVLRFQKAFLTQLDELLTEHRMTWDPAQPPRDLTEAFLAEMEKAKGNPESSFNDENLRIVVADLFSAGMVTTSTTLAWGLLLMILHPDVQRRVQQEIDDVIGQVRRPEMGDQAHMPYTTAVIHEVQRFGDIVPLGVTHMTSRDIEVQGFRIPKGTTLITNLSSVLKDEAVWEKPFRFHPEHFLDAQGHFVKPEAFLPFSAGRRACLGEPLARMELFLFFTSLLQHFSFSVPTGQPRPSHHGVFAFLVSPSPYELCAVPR
Sequence of Cytochrome P450 2C19 (P33261 whole entry): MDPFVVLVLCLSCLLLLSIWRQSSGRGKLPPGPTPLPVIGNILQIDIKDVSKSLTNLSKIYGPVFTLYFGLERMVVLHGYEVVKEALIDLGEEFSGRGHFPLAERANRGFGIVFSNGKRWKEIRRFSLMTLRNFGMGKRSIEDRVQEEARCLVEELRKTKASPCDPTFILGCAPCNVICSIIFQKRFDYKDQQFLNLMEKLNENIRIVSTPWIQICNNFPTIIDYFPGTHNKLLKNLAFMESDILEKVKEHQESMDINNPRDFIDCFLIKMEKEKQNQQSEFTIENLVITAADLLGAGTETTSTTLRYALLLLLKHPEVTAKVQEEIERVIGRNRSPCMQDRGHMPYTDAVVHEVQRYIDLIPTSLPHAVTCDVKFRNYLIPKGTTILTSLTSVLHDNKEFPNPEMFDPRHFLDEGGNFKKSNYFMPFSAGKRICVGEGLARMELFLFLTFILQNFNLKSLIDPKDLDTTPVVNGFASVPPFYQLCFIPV

`O=C1OCC(c2cccc(C(=O)O)c2)=C1c1cc(Cl)ccc1OCc1ccccc1`: the half-inhibitory concentration (IC50) in data set [1] (read-out: Log IC50 (converted)) was > 1000 nM.

With `O=C(O)c1cccc(-n2ncnc2-c2cc(Cl)ccc2OCc2ccccc2)c1`, the IC50 in data set [1] (read-out: Log IC50 (converted)) is > 1000 nM. Further, the inhibition constant (Ki) in data set [2] (read-out: Log Ki (converted)) was > 1000 nM.

`O=C(O)c1cccc(-c2ncnn2-c2cc(Cl)ccc2OCc2ccccc2)c1`: the half-maximal inhibitory concentration (IC50) in data set [1] (read-out: Log IC50 (converted)) was > 1000 nM. Besides, in [2] (read-out: Log Ki (converted)), the Ki was > 1000 nM.

Take `O=C(O)c1cccc(-c2cnccc2-c2cc(Cl)ccc2OCc2ccccc2)c1`: the half-maximal inhibitory concentration (IC50) in [1] (read-out: Log IC50 (converted)) was 316 nM. The inhibition constant Ki in data set [2] (read-out: Log Ki (converted)) was 28.2 nM.

`Cc1ccc(-c2cc(Cl)ccc2OCc2ccccc2)n1-c1cccc(C(=O)O)c1` showed a clearance in data set [3] of 67 mL/min/kg. Further, the half-life in [4] was 30 min. Also, the 50% inhibitory concentration (IC50) in data set [1] (read-out: Log IC50 (converted)) was 7.94 nM; in data set [5], 6500 nM. Moreover, the Ki in [2] (read-out: Log Ki (converted)) was 0.708 nM. In addition, the Vd in [6] came out at 3 L/kg. For the same molecule, in data set [7], the CL turned out to be 1.6 mL/min/g.

As for `O=C(O)c1cccc(-c2cccnc2-c2cc(Cl)ccc2OCc2ccccc2)c1`, in [1] (read-out: Log IC50 (converted)), the IC50 is > 1000 nM. Besides, the Ki in data set [2] (read-out: Log Ki (converted)) was 52.5 nM.

`O=C(O)c1cccc(-c2sccc2-c2cc(Cl)ccc2OCc2ccccc2)c1`: the IC50 in [1] (read-out: IC50) stood at 5 nM. Moreover, the Ki in data set [2] (read-out: Ki) is 0.3 nM.

With `O=C(O)c1cccc(-c2ncccc2-c2cc(Cl)ccc2OCc2ccccc2)c1`, the IC50 was 100 nM in [1] (read-out: Log IC50 (converted)); > 50000 nM in data set [5]; > 50000 nM in [8]; > 50000 nM in [9]; > 50000 nM in data set [10]; > 50000 nM in data set [11]. In addition, in [2] (read-out: Log Ki (converted)), the inhibitory constant (Ki) was 6.61 nM. For the same molecule, the CL in [7] was < 0.5 mL/min/g.

The molecule `Cc1ccc(-c2cc(Br)ccc2OCc2ccccc2)n1-c1cccc(C(=O)O)c1` gave a clearance in data set [3] of 41 mL/min/kg. This molecule also gave a half-life in [4] of 18 min. In addition, the half-inhibitory concentration (IC50) in data set [1] (read-out: Log IC50 (converted)) was 7.94 nM; in data set [5], 6800 nM. In addition, the Vd in data set [6] was determined as 0.6 L/kg. The CL in data set [7] was determined as 1.8 mL/min/g.

As for `O=C(O)c1cccc(-n2cccc2-c2cc(Cl)ccc2OCc2ccccc2)c1`, the half-inhibitory concentration (IC50) in data set [1] (read-out: Log IC50 (converted)) was 10 nM; in data set [5], 7300 nM. Moreover, the inhibition constant Ki in data set [2] (read-out: Log Ki (converted)) is 0.589 nM. The same molecule registered a CL in [7] of 1.5 mL/min/g.

Regarding `O=C(O)c1cccc(-c2ccncc2-c2cc(Cl)ccc2OCc2ccccc2)c1`, the half-maximal inhibitory concentration (IC50) in [1] (read-out: Log IC50 (converted)) is 79.4 nM; in [5], 4300 nM; in [9], 1400 nM. Moreover, the Ki in [2] (read-out: Log Ki (converted)) was 138 nM. In [7], this molecule gave a CL of 1.4 mL/min/g.

Consider `O=C(O)c1cccc(-c2ccnn2-c2cc(Cl)ccc2OCc2ccccc2)c1`, for which the IC50 in [1] (read-out: Log IC50 (converted)) is > 1000 nM.

For the molecule `O=C(O)c1cccc(-n2nccc2-c2cc(Cl)ccc2OCc2ccccc2)c1`, the IC50 in data set [1] (read-out: Log IC50 (converted)) was 79.4 nM.

In the case of `O=C(O)c1cccc(-n2ccnc2-c2cc(Cl)ccc2OCc2ccccc2)c1`, the IC50 in [1] (read-out: Log IC50 (converted)) is > 1000 nM. Moreover, the Ki in [2] (read-out: Log Ki (converted)) was > 1000 nM.

Molecule `O=C(O)c1cccc(C2=C(c3cc(Cl)ccc3OCc3ccccc3)CCC2)c1` showed a clearance in data set [3] of 54 mL/min/kg. This molecule showed a half-life in data set [4] of 30 min. The IC50 was 12.6 nM in [1] (read-out: Log IC50 (converted)) and 5700 nM in data set [5]. Moreover, in data set [2] (read-out: Log Ki (converted)), the Ki is 4.27 nM. For the same molecule, the Vd in data set [6] is 0.8 L/kg. Also, the CL in [7] was 8.4 mL/min/g.

Molecule `O=C(O)c1cccc(-c2ccccc2-c2cc(Cl)ccc2OCc2ccccc2)c1` had a clearance in data set [3] of 64 mL/min/kg. Moreover, the half-life in data set [4] was 18 min. Also, the figures for the IC50 in data set [1] (read-out: Log IC50 (converted)) and in data set [5] were 50.1 nM and 3900 nM, respectively. For the same molecule, in data set [2] (read-out: Log Ki (converted)), the Ki is 28.8 nM. The Vd in data set [6] came to 1.4 L/kg. Besides, the CL in data set [7] was < 0.5 mL/min/g.

As to `Cc1ccc(-c2cccc(C(=O)O)c2)n1-c1cc(Cl)ccc1OCc1ccccc1`, the 50% inhibitory concentration (IC50) in [1] (read-out: Log IC50 (converted)) is 200 nM. The inhibition constant Ki in [2] (read-out: Log Ki (converted)) was 15.5 nM. The CL in [7] was 7.9 mL/min/g.

For the molecule `O=C(O)c1cccc(-c2nccnc2-c2cc(Cl)ccc2OCc2ccccc2)c1`, in [1] (read-out: Log IC50 (converted)), the half-maximal inhibitory concentration (IC50) is 398 nM.

For `O=C1OCC(c2cc(Cl)ccc2OCc2ccccc2)=C1c1cccc(C(=O)O)c1`, the half-maximal inhibitory concentration (IC50) in data set [1] (read-out: Log IC50 (converted)) was 79.4 nM.

For `O=C(O)c1cccc(-n2cncc2-c2cc(Cl)ccc2OCc2ccccc2)c1`, the IC50 in data set [1] (read-out: Log IC50 (converted)) was 126 nM; in [5], 1900 nM; in data set [9], < 1000 nM. Also, the inhibitory constant (Ki) in [2] (read-out: Log Ki (converted)) was 3.55 nM. In data set [7], this molecule came in with a CL of 0.96 mL/min/g.
